Compounds with a hit are over-represented: about 2.5% of the library has one in this group of screens.
SENP8 block-1 – blocks human SENP8 cleavage of Nedd8 substrate. recombinant SENP8, Nedd8 substrate fluorescence. inhibition, % at 20 µM. AID 602440. Q96LD8. 360,000 tested, 0.64% active; in the data active = inhibition mostly above about 40%, no sharp cut-off; inactive = mostly below about 27%
SENP7 inh – SENP7 protease inhibition. 330,000 tested, 1.5% active. inhibition, % at 5 µM. recombinant SENP7, Z-RLRGG-aminoluciferin luminescence, 40 min;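 active = inhibition above about 50% at the single test dose, limit read from the data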;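 note: plate controls were DMSO with enzyme for no effect and no enzyme buffer wells for full effect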
SENP6 block – SENP6 protease inhibition. Q9GZR1. Recombinant SENP6 catalytic domain, aminoluciferin luminescence. inhibition, % at 10 µM. 330,000 tested, 1.8% active;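 active = inhibition above about 50% at the single tested dose, limit read from the data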;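 note: plate controls were DMSO wells with enzyme for no effect and DMSO wells lacking enzyme for full effect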
SENP8 block-2 – inhibitors of human SENP8 protease; 330,000 tested, 1.2% active; purified SENP8, Z-RLRGG-aminoluciferin cleavage, luminescence; AID 2540; inhibition, % at 10 µM; Q96LD8; in the data active = inhibition above about 50%
SENP1 inh – SENP1 (human) catalytic domain inhibition. inhibition, % at 10 µM. 360,000 tested, 0.21% active. recombinant SENP1 catalytic domain, CyPet-SUMO1-YPet FRET cleavage. Q9P0U3;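 active = inhibition at least 30% at 10 µM, raw YFP signal under a set limit, fluorescence ratio 0.5 to 1.5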;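 note: 0% = enzyme with DMSO and 100% = no enzyme wells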
Target sequence (Q9P0U3 419-644 limits assumed): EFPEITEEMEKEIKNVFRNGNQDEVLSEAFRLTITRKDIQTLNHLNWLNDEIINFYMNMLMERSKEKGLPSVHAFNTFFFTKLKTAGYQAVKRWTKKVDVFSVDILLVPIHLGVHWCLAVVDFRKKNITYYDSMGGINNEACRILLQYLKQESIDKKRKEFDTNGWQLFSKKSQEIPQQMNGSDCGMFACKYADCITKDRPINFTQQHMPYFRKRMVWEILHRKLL
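Assay system: hSENP1 catalytic domain, recombinant. Amount: SENP1 enzyme, 20 pM final. Schedule: 50 min reaction, RT, dark. Technique: FRET, CFP and YFP emission. Control set: no-enzyme wells low, DMSO-plus-enzyme wells high control.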
SENP8 conf – human SENP8 inhibition, confirmed. shares compounds with SENP7 inh. Recombinant SENP8, Z-RLRGG-aminoluciferin luminescence, 60 min. inhibition, % at 12.5 µM. 6,200 tested, 40% active. AID 488912;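 active = mean inhibition across replicates above about 50%, limit read from the data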
SENP6 confirm – confirmation of human SENP6 protease inhibitors; 6,200 tested, 58% active; shares compounds with SENP7 inh; inhibition, % at 12.5 µM; recombinant SENP6, Z-RLRGG-aminoluciferin luminescence
SENP7 conf – human SENP7 inhibition, confirmed | 6,200 tested, 69% active | inhibition, % at 12.5 µM | shares compounds with SENP7 inh | recombinant SENP7, Z-RLRGG-aminoluciferin luminescence, 40 min
Casp3 SENP sel – selectivity test for SENP inhibitors: human caspase-3 inhibition; 6,200 tested, 60% active; inhibition, % at 12.5 µM; shares compounds with SENP7 inh; AID 488918; purified caspase-3, Z-DEVD-aminoluciferin luminescence, 60 min;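 active = mean inhibition above about 50%, limit read from the data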;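 note: plate controls were enzyme with DMSO for no effect and wells without caspase-3 for full effect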
Target sequence (P42574 28-227 limits assumed): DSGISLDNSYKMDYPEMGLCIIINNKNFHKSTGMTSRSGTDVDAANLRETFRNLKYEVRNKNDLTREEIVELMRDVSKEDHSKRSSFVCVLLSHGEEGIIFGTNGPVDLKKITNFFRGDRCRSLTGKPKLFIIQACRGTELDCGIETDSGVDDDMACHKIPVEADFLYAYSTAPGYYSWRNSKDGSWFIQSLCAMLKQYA
SENP luc ctr – interferes with luciferase luminescence in SENP counter-screen; Pre-incubated SENP8/Z-RLRGG-aminoluciferin, luciferase luminescence interference; inhibition, % at 12.5 µM; 6,200 tested, 39% active; shares compounds with SENP7 inh;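 active = mean inhibition above about 50% when retested at one dose, limit read from the data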;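 note: plate controls were DMSO wells with completed reaction for no effect and substrate without enzyme for full effect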
Active calls of the source: *; i = inactive; · = no result given.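 Rule for the calls, unless noted: active = mean inhibition above about 50% in the one-dose retest (limit read from the data); inactive = the rest.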

SMILES	SENP8 block-1	SENP7 inh	SENP6 block	SENP8 block-2	SENP1 inh	others
CC(C)[C@]12CC(=O)[C@H](C)[C@H]1C2	15	6	8	7	-2
C[n+]1c2ccccc2nc2ccc(NCCO)cc21	90*	41	81*	71*	14
C=CCN1C(=O)NC(=O)/C(=C/c2c(CCN(C)C(=O)c3ccccc3)cc3c(c2OC)OCO3)C1=O	54*	-8	-20	-1	3
CN1CCN(c2c(F)cc([N+](=O)[O-])c(N)c2Br)CC1	25	-4	-8	-3	3
CN1C(=O)/C(=C/c2ccc(N3CCCCCC3)o2)C(=O)NC1=S	15	11	-32	5	81*
c1ccc(-c2ccc(CN3Cc4ccccc4-n4nncc4C3)cc2)cc1	-1	·	·	·	0
OCCNc1c2c(nc3ccccc13)CCCC2	29	-1	0	-9	2
C#CC[N+]1(C)[C@@H]2CC[C@H]1CC(OC(=O)C(CO)c1ccccc1)C2 (some centres undefined)	15	-1	-14	-7	2
CN1C(=O)/C(=C\c2ccc(N3CCCCC3)o2)C(=O)NC1=S	17	14	-22	-5	88*
CC1c2ccccc2-n2nncc2CN1C (centres undefined)	10	·	·	·	1
O=C1CC=C2C3CC4N(CCC45c4cc(O)c(O)cc4N1C25)CC3=CCBr (centres undefined)	59*	·	·	·	-3
COc1ccccc1N=Cc1c(O)n(C)c(=O)n(C)c1=O	-320	56*	63*	11	-1	SENP8 conf=11;SENP6 confirm=28;SENP7 conf=73*;Casp3 SENP sel=46;SENP luc ctr=59*
CN1CC2CN(Cc3ccccc3)S(=O)(=O)C2C1 (centres undefined)	16	·	·	·	1
CN1CCN(c2cc(N3CCCCCC3)c(F)cc2[N+](=O)[O-])CC1	22	-3	-5	-16	1
CCN(CCO)c1ccc(N=Cc2c(O)n(C)c(=S)[nH]c2=O)cc1	55*	54*	40	8	80
Nc1c2c(nc3sc4c(c13)CCCC4)CCCCC2	13	72*	81*	69*	-1	SENP8 conf=17;SENP6 confirm=19;SENP7 conf=47;Casp3 SENP sel=50*;SENP luc ctr=9
O=[N+]([O-])c1cccc(CN2CC=C(c3ccc(F)cc3)CC2)c1	18	-6	1	-5	2
CCOP(=S)(NN(Cc1ccccc1)C(=O)c1ccccc1)OCC	7	9	-8	1	2
Cc1ccc(NC(=O)c2snnc2C)cc1Cl	11	60*	65*	33	2	SENP8 conf=49;SENP6 confirm=48;SENP7 conf=83*;Casp3 SENP sel=64*;SENP luc ctr=61*
COC(=O)CC(NC(=S)N1CC2C[C@@H](C1)Cn1c2cccc1=O)C(=O)OC (some centres undefined)	7	5	11	6	0
COc1ccc(-n2c(=O)[nH]c3ccccc3c2=O)c(OC)c1	12	-2	-10	-5	-2
Cc1cccc(N/N=C/c2c(O)[nH]c(=S)[nH]c2=O)c1	20	1	35	84*	3	SENP8 conf=94*;SENP6 confirm=94*;SENP7 conf=101*;Casp3 SENP sel=96*;SENP luc ctr=58*
S=P1(Oc2ccccc2)Nc2ccccc2N1	9	·	·	·	3
COc1ccc(/C=C/C2=CCN(C)CC2)cc1	-13	-2	11	-2	-12
COc1ccc(OC)c(N2C(=O)/C(=C/c3ccco3)C(=O)NC2=S)c1	·	0	-43	22	·
SMILES	SENP8 block-1	SENP7 inh	SENP6 block	SENP8 block-2	SENP1 inh	others
CCn1cc(CN2CCCC(C(=O)c3sccc3C)C2)cn1 (centres undefined)	6	-3	-36	-7	0
CNc1ccc2nc3ccccc3[n+](C)c2c1	72*	30	66*	47	-3
CN1CC=C(/C=C/c2ccc(-c3ccccc3)cc2)CC1	·	81*	86*	76*	·	SENP8 conf=72*;SENP6 confirm=88*;SENP7 conf=97*;Casp3 SENP sel=88*;SENP luc ctr=72*
CN1C(=O)C(Cc2ccccc2)C(=O)N(C)C1=O	9	·	·	·	-2
CNC(=O)Oc1ccc(-c2cn3cc(C)ccc3n2)cc1	-300	79*	81*	67*	2
CN(C(=O)Oc1ccc(C(=O)c2ccc(Cl)cc2)cc1)c1ccccc1	17	1	5	-1	-1
COC(=O)C1=C(C(=O)OC)SC2(S1)C(C(=O)OC)=C(C(=O)OC)Sc1c2ssc1=O	43*	·	·	·	8
CN(C)C(=O)Oc1ccc(OC(=O)c2ccccc2)cc1	11	5	90*	81*	1	SENP8 conf=65*;SENP6 confirm=89*;SENP7 conf=98*;Casp3 SENP sel=92*;SENP luc ctr=51*
O=C1NCN(c2ccccc2)C12CCN(C(c1ccnc3ccccc13)c1nnnn1-c1ccc3c(c1)OCCO3)CC2 (centres undefined)	18	·	·	·	3
C[C@]12CC[C@@H]3c4ccc(O)c(O)c4CC[C@H]3[C@@H]1CC[C@@H]2O	45*	4	-2	13	-1
c1cncc(C2Nc3cccc4cccc(c34)N2)c1	52*	3	35	14	14
O=c1oc2ccccc2c(O)c1C(c1ccc([N+](=O)[O-])cc1)c1c(O)c2ccccc2oc1=O	-4	·	·	·	0
Cc1ccccc1-n1c(O)c(/C=N/NC(=O)c2ccccc2O)c(=O)[nH]c1=S	-312	1	4	19	-33
COc1ccc(Cc2nccc3cc(OC)c(OC)cc23)cc1OC	55*	45	64*	27	1	SENP8 conf=5;SENP6 confirm=23;SENP7 conf=2;Casp3 SENP sel=-2;SENP luc ctr=-11
CCn1nc(-c2ccccc2)nc2c(=O)n(C)c(=O)nc1-2	17	96*	89*	92*	-2
Cc1ccc(NC(=O)N2CC2)cc1NC(=O)N1CC1	2	·	·	·	-9
Cc1ncoc1C(=O)NCC1=C(c2ccc3ccccc3c2)C[C@@H]2CC[C@H]1N2Cc1ccco1	-24	·	·	·	2
Nc1c(C(=O)NC2CCCC2)c2nc3ccccc3nc2n1CC1CCCO1 (centres undefined)	i	90*	92*	93*	-18
